In ChEMBL document CHEMBL4513216, “Probing the Open Global Health Chemical Diversity Library for Multistage-Active Starting Points for Next-Generation Antimalarials” (ACS Infect Dis, 2020):

Test: Toxicity liver stage against HepG2, at 10uM
Assay type: cell-based
Parameters: test concentration 10 uM, cell line HepG2-A16-CD81EGFP
Conditions: human, HepG2-A16-CD81EGFP cells; read-out: INHIBITION
How it was run: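 Uninfected HepG2-A16-CD81EGFP cells, 3 × 10^3 per well, 1536-well, plated on prespotted compound at 10 μM final, parasite-free screening media added to match infected plates; puromycin 10 μM positive, DMSO 0.5% negative; run in parallel with 48 h PbLuc assay at 37 °C, 5% CO2; viability by CellTiter-Glo luminescence, normalized to controls.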

Row | Structure (SMILES) | cytotoxicity at 10 µM [%]
1 | c1cnn(CC2CN(CC3CCCC3)CCO2)c1 (stereo unspecified) | -2.55
2 | N#Cc1cccc(N2CC3(CCN(C(=O)c4ccnnc4)C3)CC2=O)c1 (stereo unspecified) | 2.64
3 | c1cnn(C2CN(Cc3noc(C4CC4)n3)C2)c1 | 0.138
4 | Cc1cc(NC(=O)NC(C)CO)ccc1OCC(F)(F)F (stereo unspecified) | 5.2
5 | COc1ccc(S(=O)(=O)NC(=O)c2ccccc2F)cc1OC | -2.72
6 | CC(C)C(C)NC(=O)Nc1ccc(F)c(C(N)=O)c1 (stereo unspecified) | -6.54
7 | CC(C)(C)n1nc(C2CC2)cc1C(=O)NC1CCN(CC(N)=O)CC1 | -2.06
8 | CCCN(C(=O)COCC)c1cccc(C)c1 | 0.727
9 | O=C(NCCc1nccs1)c1cn(CCN2CCNCC2)nn1 | -4.41
10 | CC(C)(C)OC(=O)N[C@@H]1C[C@@H](O)CN(C(=O)c2cccc(F)c2)C[C@H]1O | 0.187
11 | COc1ccc(F)cc1S(=O)(=O)N1CCN(CCn2ccnc2)CC1 | -7.72
12 | CC(=O)Nc1ccc(Oc2cc(C)nc(C3CCNCC3)c2)cc1 | 2.69
13 | c1nc(C2CCCCO2)ncc1CN1CCOCC1 (stereo unspecified) | -8.45
14 | CC(C)N1CCOC(c2ccnc(N(C)C)n2)C1 (stereo unspecified) | -0.104
15 | O=C(OCc1cc(=O)n2cc(Br)ccc2n1)c1ccc2c(c1)OCO2 | -7.37
16 | CCOC(C)c1nc(Cn2cc(C(=O)NC)ccc2=O)cs1 (stereo unspecified) | -0.315
17 | COCCN(Cc1ccc(F)cc1Cl)C(=O)c1cnn(C)c1C | 12.8
18 | O=C(N1CCCC1)N1CCC2(CCN(Cc3ccccn3)C2=O)C1 (stereo unspecified) | 3.2
19 | c1cnn(CCNCCCOc2ccc3c(c2)OCO3)c1 | 7.61
20 | Cc1cnc(NC(=O)N2CCC(N3CCCCC3=O)CC2)s1 | -0.772
21 | COCc1cc(CC2(NC3CCN(C)CC3)COC2)no1 | -4.12
22 | CC(Nc1cccc(Oc2ccc(C#N)cn2)c1)C(=O)NC1CC1 (stereo unspecified) | 12.8
23 | N#Cc1cccc(OCCN2CCCC2C(=O)N2CCSCC2)c1 (stereo unspecified) | 9.06

Row | Structure (SMILES) | cytotoxicity at 10 µM [%]
24 | O=C(c1cnccn1)N(CCO)Cc1cc(Br)ccc1F | 5.64
25 | NC(=O)C1CN(C(=O)Nc2ccccc2SC(F)(F)F)CCO1 (stereo unspecified) | -8.3
26 | O=C(NCCNC(=O)c1scnc1Cl)c1ccoc1 | -7.91
27 | c1ncn(CC2CCCN(Cc3csc(-c4ccsc4)n3)C2)n1 (stereo unspecified) | -9.86
28 | COCCNC(=O)NCCCOC1CCCc2ccccc21 (stereo unspecified) | 11.7
29 | N#Cc1cccnc1NCc1cccnc1N1CCC(C(N)=O)CC1 | -0.179
30 | Cc1nc(C2CCCN2C(=O)Cc2ccc(F)cc2)ncc1C(N)=O (stereo unspecified) | -18.2
31 | COc1ccc(C(=O)N(Cc2cnn(C)c2)C(C)C)cc1OC(F)F | -5.17
32 | COc1ncccc1CN1CCc2[nH]nc(C(=O)N(C)C)c2C1 | 1.55
33 | COc1ccccc1OC1CN(C(=O)CN(C)Cc2ccncc2)C1 | -3.09
34 | COc1cccc(S(=O)(=O)CCN2CCN(CCO)CC2)c1 | 0.878
35 | C[C@@H](NC(=O)c1ccc(Cl)cc1)c1onc(-c2cccnc2)c1C(=O)O | -1.6
36 | O=C(NCCc1ccccn1)[C@@]12CCO[C@@H]1CCN(C1CCC1)C2 | 8.03
37 | COc1c(Br)cccc1CCNC(=O)c1csnn1 | -2.5
38 | Cc1nc(C2CCCN2Cc2ccc(S(=O)(=O)N(C)C)o2)no1 (stereo unspecified) | -2.53
39 | Cc1cccc(CN2C[C@@H]3COC[C@]3(CNC(=O)C3CCC3)C2)c1 | -112
40 | COc1cc(CNCc2c(C)nn(C)c2N(C)C)ccc1OCCO | -7.59
41 | CC1(C)CC(C(=O)N2CCC3(CCC(=O)N(C4CC4)C3)CC2)CCO1 (stereo unspecified) | 0.868
42 | CCN1CC2(CC1=O)CN(C(=O)c1ccsc1)CCN(C(=O)N(C)C)C2 (stereo unspecified) | 3.01
43 | CN(C)[C@@H]1CCN(c2ncc(F)cn2)[C@H]1Cc1cccnc1 | 2.53
44 | CCOCC(=O)N(C)Cc1nc(C(F)(F)F)cs1 | 2.49
45 | Cc1ccc(NC(=O)CCC2CC2)cc1N1CCOC1=O | 3.86
46 | CN(C)c1ncc(-c2cc(C(=O)N3CCCC3)n(CC3CC3)c2)cn1 | -0.376

Row | Structure (SMILES) | cytotoxicity at 10 µM [%]
47 | CCCc1nc(N2Cc3cnn(Cc4ccc(F)cc4)c3C2)no1 | 17.3
48 | CN(Cc1cc[nH]n1)C(=O)c1cccc(CCC(C)(C)O)c1 | -0.0174
49 | O=C(Cn1cccnc1=O)NC(Cc1ccsc1)c1nccs1 (stereo unspecified) | -4.44
50 | COCc1c(C(=O)N2CCCC(C(=O)c3ccccc3)C2)noc1C (stereo unspecified) | -2.54
51 | O=C(CC1CCCC1)N1C[C@H](Oc2cccnc2)[C@H]2OCCC[C@H]21 | 3.82
52 | CCNc1cc2c(nn1)CCN(C(=O)c1ccnc(C)n1)C2 | -5.04
53 | c1ccc(C[C@H]2[C@H](N3CCOCC3)CCN2Cc2cccnc2)cc1 | -4.34
54 | CC(C)N1CCC(CC(=O)NCCc2cc(O)ncn2)CC1 | 6.36
55 | CN(C)C(C(=O)N1CC(c2ccccn2)C1)c1ccc2c(c1)OCO2 (stereo unspecified) | 10.6
56 | Cc1cc(C(=O)NCC2CCC3(CC2)OCCO3)[nH]n1 | -10.7
57 | CNS(=O)(=O)CCCN1CCCC1c1cc(C)on1 (stereo unspecified) | -6.31
58 | COc1ccc(CCC(=O)NCc2cc(C)on2)cc1 | -56.4
59 | CC(C)=CCN1CCN(C(=O)c2cc(C)n[nH]2)[C@H]2CS(=O)(=O)C[C@H]21 | -6.9
60 | Cc1nn(C)cc1C(=O)NCc1cc(N(C)C)nc2ccccc12 | 2.29
61 | CC1CCCN(CCNC(=O)c2scnc2Cl)C1 (stereo unspecified) | -6.06
62 | Cc1csc(NC(=O)[C@@H]2C[C@H]3[C@H](CCN3c3ncccn3)O2)n1 | -13.8
63 | O=C(Nc1ccccc1-c1cccs1)N1CCOCC1 | -5.01
64 | COCCN1CCC2(CCC1=O)CN(C1CCOCC1)CCN2C (stereo unspecified) | 0.0227
65 | CC(=O)N1CCOC2(CCCN(Cc3ccc(Cl)c(C(F)(F)F)c3)C2)C1 (stereo unspecified) | 3.68
66 | O=S(=O)(c1cccs1)N1CC[C@H]2[C@H]1CCN2c1ncccn1 | -0.861
67 | O=c1cc(N2CCCCC2)cnn1CCCn1cccn1 | -48.9
68 | NC(=O)C1CN(C(=O)Nc2ccccc2N2CCCCCC2)CCO1 (stereo unspecified) | -6.31
69 | CN(C(=O)Cc1ccc2c(c1)OCCO2)C1CCCC1 | 9.66

Row | Structure (SMILES) | cytotoxicity at 10 µM [%]
70 | O=C(O)Cn1ccc2c(Cl)cccc21 | 0.308
71 | CN(Cc1cc(Br)c2c(c1)OCO2)Cc1cscn1 | -12.2
72 | CN(CCc1ccccn1)C1CCCN(Cc2noc(C3CC3)n2)C1 (stereo unspecified) | 11.6
73 | CCCc1nc(NCCc2ccccc2)c2c(n1)c(C)nn2CC | 20
74 | COCCCNS(=O)(=O)c1ccc(N2CCCCS2(=O)=O)cc1 | 0.308
75 | COC1COC2(CCN(Cc3ccccc3Cl)CC2)C1 (stereo unspecified) | -14.1
76 | CN1CCN(c2ncccc2N)CC1 | 11.5
77 | CN1CCN(Cc2ccccc2CNC(=O)c2ccc(Br)cc2)CC1 | 4.44
78 | O=C(N[C@@H]1CC[C@@H](N2CCCC2)[C@@H]1O)c1cc2ccccc2[nH]1 | -4.92
79 | CN(C)CCO[C@@H]1CC[C@H]2[C@H]1OCCN2C(=O)c1ccc(F)cc1 | -7.1
80 | O=C(NCC1Cn2nnc(-c3ccsc3)c2CO1)N1CCCC1 (stereo unspecified) | -110
81 | COCC1CC2(CCN(C(=O)c3cc(C)oc3C)CC2)CN1C(C)C (stereo unspecified) | -11.4
82 | Cc1ccc(C)c2c1NC(=O)C2CC(=O)O (stereo unspecified) | 28.4
83 | CC(C)N1CC(c2ncc(-c3ccc4c(c3)OCCO4)[nH]2)CC1=O (stereo unspecified) | 0.166
84 | CN1N=C(C(=O)NCCc2csc(-c3ccccc3)n2)CCC1=O | 0.621
85 | Cc1ccc(NC2CCN(C(=O)CCC3CCCO3)CC2)nn1 (stereo unspecified) | -1.2
86 | CCOc1cc(F)ccc1NC(=O)N(C(C)CS(C)(=O)=O)C1CC1 (stereo unspecified) | 4.11
87 | CN(C)C(=O)COc1ccccc1CN1CCOC2(CCCC2)C1 | -4.8
88 | CC(C)CCc1nc(CNCC2CN(C)CCO2)cs1 (stereo unspecified) | -15.2
89 | CS(=O)(=O)N1CCN(c2cc(N3CCCC3CO)ncn2)CC1 (stereo unspecified) | 3.51
90 | Cc1sc(NC(=O)CCC(=O)O)c(C(N)=O)c1-c1ccc(Cl)cc1Cl | 15.6
91 | CCCNC(=O)C(C)NC(=O)Nc1ccccc1SC(F)F (stereo unspecified) | 5.09
92 | COC(=O)c1cc(C(=O)N2CCCCCC2)n(-c2ccccc2)n1 | -5.33

Row | Structure (SMILES) | cytotoxicity at 10 µM [%]
93 | Cc1cccc(CN(Cc2ccccc2)Cc2nccs2)n1 | 12.4
94 | CCC(CO)N(Cc1cccc(O)c1)Cc1ccccc1C (stereo unspecified) | -8.22
95 | Cc1csc(NC(=O)CN2CCc3nn(C)c(=O)cc3C2)n1 | -0.995
96 | CC1=N[C@@]2(CC[C@@H]3CN(C(=O)NCC(C)C)C[C@@H]32)C(=O)N1CC(C)C | 2.68
97 | O=C1NCCN1C1CCN(CCOc2ccccc2Cl)CC1 | -6.69
98 | CS(=O)(=O)c1cccc(OCC(=O)N2CCCC2c2ccccc2Cl)c1 (stereo unspecified) | 4.36
99 | CCN(CC)CCn1cc(NC(=O)Nc2ccccc2OC)cn1 | 12.7
100 | Cc1cccc(C(=O)Oc2cc(=O)n3cccc(C)c3n2)c1 | 1.11
101 | CN(C)C(=O)COCc1ncn2c1CN(c1ncc(F)cn1)CCC2 | 6.01
102 | CCN1CCCC(c2c(-c3ccccc3)ncn2Cc2csc(N)n2)C1 (stereo unspecified) | -0.386
103 | N#Cc1cnn(CCN2CCOC(CNc3cccnn3)C2)c1 (stereo unspecified) | -3.85
104 | COCCC1(CO)CCCN(Cc2ccc(C(F)(F)F)nc2)C1 (stereo unspecified) | -146
105 | CCCC(NC(=O)c1cnccn1)c1nnc2ccccn12 (stereo unspecified) | 11.1
106 | O=C(NCc1csc(Br)c1)N1CCOCC1 | -7.45
107 | CCc1n[nH]c(C2CN(C(=O)c3cc(C(N)=O)cs3)CCO2)n1 (stereo unspecified) | -17.5
108 | COc1cccc(S(=O)(=O)N2C[C@H](OC)[C@]3(CCCO3)C2)c1 | -25.7
109 | c1cc(CN2C[C@@H]3OCCN(CCN4CCCC4)[C@@H]3C2)ccn1 | 3.39
110 | Cc1cnn(CC2CCCCN2Cc2cc(C)no2)c1 (stereo unspecified) | -9.21
111 | CC(C)CN1CCC2(C=C(C(=O)NC3CC3)c3ccccc32)CC1 | 1.11
